Holding throughout (assay type): functional
Test [1] concerns Mus musculus. The experiment in a line: Inhibition of delayed type hypersensitivity granuloma results at 100 mg/kg in wet weight. Summed up:
(§1)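 Groups of 10 female CF-1 mice (25 g) were sensitised sc over the inguinal lymph node with mBSA emulsion in Freund's incomplete adjuvant plus dextran. Two mBSA-soaked hydroxyapatite disks were implanted per mouse. Sc dosing ran daily from implantation to day 9, then granulomas were excised for wet and dry weights. Student's paired t test.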

The subject of test [2] is Mus musculus. The experiment in a line: Inhibition of delayed type hypersensitivity granuloma results at 100 mg/kg in dry weight. An outline of the steps: as §1
Test [3] deals with Rattus norvegicus. The experiment in a line: Inhibition of rat adjuvant induced polyarthritis (AIP) at the dose of 100 mg/kg in the injected paw. Summed up: (§2)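 Rats received adjuvant (M. tuberculosis in mineral oil) into the left hindpaw on day 0. Compounds in sterile saline, pH 7.0, were given sc once daily for 28 days, with sc vehicle arthritic controls. Paw volume change in injected and noninjected hindpaws was measured on day 28 by mercury-displacement plethysmography.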

Test [4] deals with Mus musculus. The experiment in a line: Inhibition of delayed type hypersensitivity granuloma results at 25 mg/kg in dry weight. Summed up: as §1
The subject of test [5] is Rattus norvegicus. The experiment in a line: Inhibition of rat adjuvant-induced arthritis (AIP) at the dose of 5 mg/kg in the non-injected paw. Summed up: as §2
In test [6] the test system is Mus musculus. The experiment in a line: Inhibition of antigen-induced arthritis (AIA) in mice at the dose of 100 mg/kg in the non-injected paw.
The test system of test [7] is Mus musculus. The experiment in a line: Inhibition of antigen-induced arthritis (AIA) in mice at the dose of 25 mg/kg in the non-injected paw.
Test [8] has as its system Mus musculus. The experiment in a line: Inhibition of delayed type hypersensitivity granuloma results at 50 mg/kg in dry weight. Summed up: as §1
In test [9] the test system is Rattus norvegicus. The experiment in a line: Inhibition of rat adjuvant induced polyarthritis (AIP) at the dose of 5 mg/kg in the injected paw. Summed up: as §2
Test [10] concerns Mus musculus. The experiment in a line: Inhibition of antigen-induced arthritis (AIA) in mice at the dose of 50 mg/kg in the non-injected paw.
Test [11] concerns Rattus norvegicus. The experiment in a line: Inhibition of rat adjuvant induced polyarthritis (AIP) at the dose of 60 mg/kg in the injected paw. Summed up: as §2
The test system of test [12] is Rattus norvegicus. The experiment in a line: Inhibition of rat adjuvant-induced arthritis (AIP) at the dose of 100 mg/kg in the non-injected paw. Summed up: as §2
The test system of test [13] is Rattus norvegicus. The experiment in a line: Inhibition of rat adjuvant induced polyarthritis (AIP) at the dose of 15 mg/kg in the injected paw. Summed up:
as §2

Test [14] concerns Rattus norvegicus. The experiment in a line: Inhibition of rat adjuvant-induced arthritis (AIP) at the dose of 15 mg/kg in the non-injected paw. Summed up:
as §2

Test [15] deals with Rattus norvegicus. The experiment in a line: Inhibition of rat adjuvant-induced arthritis (AIP) at the dose of 60 mg/kg in the non-injected paw. An outline of the steps: as §2
Test [16] has as its system Mus musculus. The experiment in a line: Inhibition of delayed type hypersensitivity granuloma at 25 mg/kg in wet weight. Summed up: as §1
In test [17] the test system is Mus musculus. The experiment in a line: Inhibition of delayed type hypersensitivity granuloma results at 50 mg/kg in wet weight. An outline of the steps: as §1
For test [18], the system named is Mus musculus. The experiment in a line: Inhibition of antigen-induced arthritis (AIA) in mice at the dose of 100 mg/kg. Summed up:
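Mice were immunised, boosted after 7 days, and challenged 14 days later with 200 μg mBSA in saline into the left rear stifle joint. Dosing was sc in saline at pH 7.0, 5 of 7 days, from challenge (day 0) to day 28. H&E sagittal joint sections were graded 1–5 each for soft tissue inflammation, pannus, and cartilage and bone erosion, then summed (max 20). One-way ANOVA vs vehicle.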

In test [19] the test system is Rattus norvegicus. The experiment in a line: Inhibition of rat adjuvant induced arthritis (AIP) at the dose of 100 mg/kg in the non-injected paw. Summed up: as §2
For test [20], the system named is Rattus norvegicus. The experiment in a line: Inhibition of rat adjuvant induced arthritis (AIP) at the dose of 15 mg/kg in the non-injected paw. Summed up:
as §2

The subject of test [21] is Mus musculus. The experiment in a line: Inhibition of delayed type hypersensitivity granuloma results at 200 mg/kg in wet weight. Summed up: as §1
The subject of test [22] is Mus musculus. The experiment in a line: Inhibition of delayed type hypersensitivity granuloma results at 200 mg/kg in dry weight. An outline of the steps:
as §1

In general, inhibition in vivo refers to how much of the control response was suppressed. As for `O=C(C1=NNC(P(=O)(O)O)(P(=O)(O)O)C1)c1ccccc1`, the values for the inhibition in vivo at 100 mg/kg with Mus musculus [1] and in the test on Mus musculus [2] were 18% and 19%, respectively.
For `CCOP(=O)(OCC)C1(P(=O)(OCC)OCC)CC(C(=O)c2cccc(F)c2)=NN1`, the inhibition in vivo at 100 mg/kg in the test with Rattus norvegicus [3] is 22%; in the test with Mus musculus [1], 58%; with Mus musculus [6], 55%; in the test on Mus musculus [2] it was 65%; with Rattus norvegicus [12], 55%. The figures for the inhibition in vivo at 25 mg/kg with Mus musculus [4], in the test on Mus musculus [7] and in the test on Mus musculus [16] were 49%, 42% and 42%, respectively. Besides, the inhibition in vivo at 5 mg/kg in the test with Rattus norvegicus [5] and with Rattus norvegicus [9] was 0% each time. Besides, the inhibition in vivo at 50 mg/kg in the test with Mus musculus [8] was found to be 51%; in the test on Mus musculus [10] it was 52%; in the test with Mus musculus [17], 45%. Besides, the inhibition in vivo at 60 mg/kg stood at 8% in the test with Rattus norvegicus [11] and 46% in the test with Rattus norvegicus [15]. In addition, the inhibition in vivo at 15 mg/kg with Rattus norvegicus [13] is 4%; with Rattus norvegicus [14], 46%.
Regarding `CCOP(=O)(OCC)C1(P(=O)(OCC)OCC)CC(C(=O)c2ccccc2)=NN1C`, the inhibition in vivo at 100 mg/kg came out at 11% in the test on Mus musculus [1] and 8% in the test on Mus musculus [2].
With `CCOP(=O)(OCC)C1(P(=O)(OCC)OCC)CC(C(=O)c2ccccc2C)=NN1`, the inhibition in vivo at 100 mg/kg in the test with Rattus norvegicus [3] came to 9%; in the test on Mus musculus [1], 37%; in the test on Mus musculus [18], 8%; in the test with Mus musculus [2] it was 48%; in the test with Rattus norvegicus [19], 66%. The inhibition in vivo at 15 mg/kg with Rattus norvegicus [13] is 18%; in the test on Rattus norvegicus [20], 49%.
For `CCOP(=O)(OCC)C1(P(=O)(OCC)OCC)CC(C(=O)c2ccccc2)=NN1CC(=O)OC`, the inhibition in vivo at 100 mg/kg in the test on Mus musculus [1] and in the test with Mus musculus [2] was 1% in each case.
`O=C(C1=NNC(P(=O)(O)O)(P(=O)(O)O)C1)C1CCCCC1`: the inhibition in vivo at 100 mg/kg in the test on Mus musculus [1] worked out at 1%; in the test with Mus musculus [2], 16%.
With `CCOP(=O)(OCC)C1(P(=O)(OCC)OCC)CC(C(=O)CC)=NN1`, the inhibition in vivo at 200 mg/kg is 28% in the test on Mus musculus [21] and 35% in the test with Mus musculus [22].
Turning to `CCOP(=O)(OCC)C1(P(=O)(OCC)OCC)CC(C(=O)c2ccc(C)cc2)=NN1`, the figures for the inhibition in vivo at 100 mg/kg in the test with Mus musculus [1] and with Mus musculus [2] were 20% and 22%, respectively.
On to `CCOP(=O)(OCC)C1(P(=O)(OCC)OCC)CC(C(=O)c2ccccc2)=NN1CCCN1N=C(C(=O)c2ccccc2)CC1(P(=O)(OCC)OCC)P(=O)(OCC)OCC`, for which the inhibition in vivo at 100 mg/kg was 10% in the test on Mus musculus [1] and 5% in the test on Mus musculus [2].

(Values after ChEMBL document CHEMBL1126664, “Pyrazoline bisphosphonate esters as novel antiinflammatory and antiarthritic agents” (1993).)
